# PTEN del growth: PTEN-deleted cell growth suppression; viability, % at 10 µM; HCT116 PTEN-null viability, CellTiter-Glo, 60 h; active compounds read low; 1.2% of 140,000 active; AID 827;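 active = viability at or below a set limit, 4 SD under the median of all tested compounds, cut at about 3.7% in these data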;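 note: PTEN knockout HCT116 line with beta catenin targeted HCT116 as companion control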
# PMI act: increases human mannose-6-phosphate isomerase activity | P34949 | purified human PMI, coupled resazurin fluorescence, 20 min; active compounds read high; 1 = vehicle control, 0 substrate-free wells | activation factor at 20 µM | 0.005% of 190,000 active | AID 1214;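 active = activation factor of 2 or more at 20 µM, relative to plate controls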
# Target sequence (P34949 whole entry, looked up): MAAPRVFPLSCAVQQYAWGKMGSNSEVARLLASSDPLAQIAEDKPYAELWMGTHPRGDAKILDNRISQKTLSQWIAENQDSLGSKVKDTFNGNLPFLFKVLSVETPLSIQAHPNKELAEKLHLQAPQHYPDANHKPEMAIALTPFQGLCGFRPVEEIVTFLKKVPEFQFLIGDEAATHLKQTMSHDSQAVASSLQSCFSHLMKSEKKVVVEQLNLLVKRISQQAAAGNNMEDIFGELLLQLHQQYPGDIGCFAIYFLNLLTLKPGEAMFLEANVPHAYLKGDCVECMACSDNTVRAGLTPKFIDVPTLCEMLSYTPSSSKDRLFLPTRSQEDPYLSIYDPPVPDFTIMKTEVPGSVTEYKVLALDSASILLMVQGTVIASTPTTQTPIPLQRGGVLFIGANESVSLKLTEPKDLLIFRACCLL
# PMI act satM6P: PMI (human) activation, high substrate | coupled PMI enzyme assay, resazurin fluorescence, 20 min; active compounds read high; 1 = untreated enzyme, 0 = substrate-free blank | activation factor at 20 µM | AID 1216 | 0.34% of 190,000 active;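 active = activation factor of 2 or more at 20 µM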
#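 Material: human phosphomannose isomerase with PGI, G6PDH, diaphorase coupling enzymes; amount: PMI at 15 ng/mL final; also added: Mannose-6-phosphate 1.0 mM (near-saturating) plus 0.22 mM NADP+; incubation: enzyme reaction with compound 20 min at room temperature; signal: resorufin fluorescence (Ex 544/Em 590 nm) from resazurin via diaphorase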
# HCT116 bCat-KO: beta-catenin-lacking colon tumor cell growth suppression; 1.5% of 140,000 active; HCT116 beta-catenin knockout viability, CellTiter-Glo, 60 h; active compounds read low; viability, % at 10 µM;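 active = viability at or under a set limit, the compound median less 4 SD, cut at about 6% in these data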;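 note: 0% = Hyamine 1622 control at 20 µM and 100% = untreated cell control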
# L major viab: Leishmania major promastigote growth inhibition | Leishmania major promastigotes, resazurin fluorescence viability | inhibition, % at 10 µM | 9% of 200,000 active | AID 1063; in the data active = inhibition above about 50%;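 note: promastigotes grown with compound for 44 hours at 28 °C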
# L major 1uM: blocks Leishmania major promastigote growth at 1 uM, repeat screen; shares compounds with L major viab; L. major promastigote growth, resazurin fluorescence, 48 h; inhibition, % at 1 µM; 13% of 1,100 active;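 active = inhibition above about 50% in both repeat tests, limit read from the data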
# Starred values were filed as active, the others as inactive; / = no result given. Shown are actives, neighbours in structure and some others; about 9.6% of the full set was active somewhere.
SMILES,PTEN del growth,PMI act,PMI act satM6P,HCT116 bCat-KO,L major viab,L major 1uM
COc1ccc(Cc2nc3c4c(ncn3n2)Oc2c(ccc3ccccc23)C4c2ccc(OC)c(OC)c2)cc1 (stereo not given),91,0.9,0.9,96,31,/
N#CC(c1ccc(Cl)cc1)c1ccc2c(C(F)(F)F)cc(C(F)(F)F)nc2n1 (stereo not given),0.8*,0.8,0.9,0.9*,100*,56*
C/C(=N\NC(=O)COc1ccc(C)cc1[N+](=O)[O-])c1cccs1,/,1.1,1,/,-2,/
COC(=O)c1cccc(Cn2c(Cl)c(/C=N/Nc3ccccc3C)sc2=O)c1,86,1.5,2.5*,81,58*,64*
Nc1ccc(Nc2ccccc2N)cc1,67,0.7,0.5,76,99*,0
CCn1c(/C=C2\C(=O)N(C)c3ccccc32)nc2ccccc2c1=O,58,1,1,70,32,/
COC(=O)c1ccc(N=NNc2cccc(Br)c2)cc1,92,0.8,1,90,-7,/
Oc1c(C=NCc2ccccc2)sc2ccccc12,/,1,1,/,56*,-9
O=C(COC(=O)C(Cc1ccccc1)NC(=O)c1ccc(Cl)cc1)c1ccc(Cl)cc1 (stereo not given),98,-0.1,1,91,54*,/
O=C(Nc1ccc2oc(-c3cccnc3)nc2c1)c1ccc(Br)o1,97,0.9,1,103,-4,/
O=C(CSc1ccc(Cl)cc1)N/N=C/c1cccnc1,/,1,0.9,/,4,/
COc1ccc(N=C2SC(CC(=O)Nc3ccccc3)C(=O)N2Cc2ccccn2)cc1 (stereo not given),/,0.8,0.8,/,38,/
NNC(=O)Cn1c(-c2nonc2N)nc2ccccc21,/,0.9,1,/,-8,/
O=C(NCCc1ccncc1)Nc1ccccc1,96,1.1,1,98,-6,/
Cc1ccc2nc(SCC(=O)Nc3nnc(SCC(N)=O)s3)[nH]c2c1,87,1,1,87,-11,/
CC(C)(C)c1ccc(S(=O)(=O)N2C=CC(C(F)(F)F)=NCC2)cc1,95,0.9,0.9,84,59*,-13
Cc1ccc(N(C(=O)C2CCCC2)C2C=CS(=O)(=O)C2)cc1C (stereo not given),107,0.8,0.9,89,56*,-9
Cc1ccc(NC(=O)c2ccc(COc3ccc4c(c3)CCC4)cc2)c(C)c1,94,1,1,81,-3,/
Cc1ccc(S(=O)(=O)N/N=c2\oc3ccccc3cc2C(=O)Nc2cccc(C)c2)cc1,100,1,0.9,103,71*,-17
CC(c1ccccc1F)n1cc(C(=O)NCCc2ccco2)nn1 (stereo not given),87,1,1,83,-6,/
O=C(N/C(=C\c1cccc([N+](=O)[O-])c1)C(=O)N1CCOCC1)c1ccc([N+](=O)[O-])cc1,/,0.9,0.9,/,1,/
CCOC(=O)C1=C(C)NC(=O)NC1c1ccc(Br)s1 (stereo not given),96,1.1,1,98,66*,-9
COc1nc(-c2ccccc2)ncc1S(=O)(=O)c1ccccc1,/,0.9,1,/,3,/
CC(=O)c1sc2nc(-c3ccc(C)cc3)c3c(c2c1N)CCCC3,61,1.4,1.7,73,41,/
CCN=C1S/C(=C\c2ccc(N3CCOCC3)cc2C)C(=O)N1CC,56,0.9,1,63,69*,-17
SMILES,PTEN del growth,PMI act,PMI act satM6P,HCT116 bCat-KO,L major viab,L major 1uM
CN1CCN2c3ccccc3Cc3ccccc3C2C1 (stereo not given),82,1.4,1.5,74,54*,-22
CCOc1cc(S(=O)(=O)NCc2ccccn2)ccc1Cl,95,1.1,1.1,105,-2,/
O=c1[nH]c(=O)c2cc([N+](=O)[O-])cc([N+](=O)[O-])c2[nH]1,/,1.7,2.2*,/,91*,13
CN1c2cccc3cccc(c23)N(C)C1(C)C,100,0.4,0.4,111,99*,-16
COC(=O)CNc1nc(-c2ccccc2F)nc2ccccc12,91,0.9,0.9,96,59*,56*
O=S1(=O)CC2N=C(N(Cc3c(F)cccc3Cl)c3ccccc3F)SC2C1 (stereo not given),79,0.9,1.1,64,8,/
CCC(C)NCCOc1ccc(Br)cc1 (stereo not given),97,0.9,1,88,82*,-7
O=C(Nc1ccc2oc(-c3ccccc3Cl)nc2c1)c1ncn[nH]1,99,1.2,1.4,88,94*,/
